Results published in ChEMBL document CHEMBL1144463, “Rapid bactericidal activity of daptomycin against methicillin-resistant and methicillin-susceptible Staphylococcus aureus peritonitis in mice as measured with bioluminescent bacteria” (2007).
Values after ≈ are worked out from the molar mass of the structure shown.

Columns and labels:
Assay type in all cases: functional
Staphylococcus aureus [1] = assay: Reduction in bioluminescent methicillin-sensitive Staphylococcus aureus Xen29 in neutropenic CD1 mouse with peritonitis at 50 mg/kg, sc after 3 hrs relative to control; set-up: scale not given: the % may be the effect or the level left; details: route subcutaneous
Summary of the method: (§1)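 Cyclophosphamide-neutropenic female CD-1 mice (150 mg/kg i.p. day −4, 100 mg/kg day −1) were infected i.p. with a lethal inoculum in 6% mucin. A single s.c. or gavage dose was given 1 h later. Mice were anesthetized and imaged hourly to 5 h. Region-of-interest total flux (photons/s/cm2) was averaged over 5 mice. Percent reduction is relative to time-matched saline (10 ml/kg s.c.) controls.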

Staphylococcus aureus [2] = assay: Antibacterial activity against methicillin-resistant Staphylococcus aureus Xen1 infected neutropenic CD1 mouse assessed as mouse survival at 50 mg/kg, sc after 24 hrs; details: route subcutaneous
Summary of the method: (§2)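 Female CD-1 mice (20–25 g) were made neutropenic with cyclophosphamide i.p. at 150 mg/kg 4 days and 100 mg/kg 1 day before infection. They were infected i.p. with a lethal dose of lux strain (2 × 10^7 to 5 × 10^8 CFU/mouse) suspended in 6% hog gastric mucin. A single s.c. or gavage dose was given 1 h later. Survivors were counted daily for 7 days, n=5/group.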

Staphylococcus aureus [3] = assay: Reduction in bioluminescent methicillin-sensitive Staphylococcus aureus Xen29 in neutropenic CD1 mouse with peritonitis at 50 mg/kg, sc after 5 hrs relative to control; set-up: scale not given: the % may be the effect or the level left; details: route subcutaneous
Summary of the method: (§3)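 Neutropenia was induced with cyclophosphamide 150 mg/kg i.p. at day −4 and 100 mg/kg i.p. at day −1. Mice were then infected i.p. with Xen-29 (2 × 10^7 to 5 × 10^8 CFU) in 6% mucin (n = 5/group) and dosed once, s.c. or by gavage, at 1 h. Luminescence was imaged hourly under anesthesia, 0–5 h postdosing. Mean region-of-interest flux is given as percent reduction versus time-matched saline (10 ml/kg s.c.) controls.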

Staphylococcus aureus [4] = assay: Antimicrobial activity against bioluminescent methicillin-susceptible Staphylococcus aureus Xen29
Summary of the method: (§4)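 MIC by broth microdilution following CLSI guidelines against bioluminescent lux-carrying strains (Xen-1 plasmid-borne lux, Xen-29 chromosomal lux), grown overnight in Mueller-Hinton broth at 37°C.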

Staphylococcus aureus [5] = assay: Reduction in bioluminescent methicillin-sensitive Staphylococcus aureus Xen29 in neutropenic CD1 mouse with peritonitis at 50 mg/kg, sc after 2 hrs relative to control; set-up: scale not given: the % may be the effect or the level left; details: route subcutaneous; summary of the method: as §3
Staphylococcus aureus [6] = assay: Reduction in bioluminescent methicillin-resistant Staphylococcus aureus Xen1 in neutropenic CD1 mouse with peritonitis at 50 mg/kg, sc after 5 hrs relative to control; set-up: scale not given: the % may be the effect or the level left; details: route subcutaneous; summary of the method: as §1
Staphylococcus aureus [7] = assay: Reduction in bioluminescent methicillin-resistant Staphylococcus aureus Xen1 in immunocompetent CD1 mouse with peritonitis at 50 mg/kg, sc after 2 hrs relative to control; set-up: scale not given: the % may be the effect or the level left; details: route subcutaneous
Summary of the method: (§5)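 Peritonitis in healthy female CD-1 mice: lethal i.p. inoculum in 6% mucin, single s.c. dose 1 h later. Mice were anesthetized hourly (isoflurane inhalation or pentobarbital 60 mg/kg i.p.) and imaged ventral side up for 1–5 min. Total flux (photons/s/cm2) was taken over the infected-site region of interest and averaged over 5 mice. Percent reduction is versus saline-treated (10 ml/kg s.c.) controls at the same time point.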

Staphylococcus aureus [8] = assay: Antibacterial activity against methicillin-susceptible Staphylococcus aureus Xen29 infected nonneutropenic CD1 mouse assessed as mouse survival at 50 mg/kg, sc after 7 days; details: 168 h, route subcutaneous
Summary of the method: (§6)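 Healthy female CD-1 mice (20–25 g) were infected i.p. with a lethal dose of lux strain (2 × 10^7 to 5 × 10^8 CFU/mouse) from an overnight Mueller-Hinton culture suspended in 6% hog gastric mucin. A single s.c. dose was given 1 h post-inoculation. Survival was recorded daily for 7 days, n=5/group.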

Staphylococcus aureus [9] = assay: Reduction in bioluminescent methicillin-sensitive Staphylococcus aureus Xen29 in immunocompetent CD1 mouse with peritonitis at 50 mg/kg, sc after 4 hrs relative to control; set-up: scale not given: the % may be the effect or the level left; details: route subcutaneous
Summary of the method: (§7)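 Peritonitis in healthy female CD-1 mice (n = 5/group): i.p. Xen-29 (2 × 10^7 to 5 × 10^8 CFU) in 6% mucin, then a single s.c. or gavage dose at 1 h. Controls got saline 10 ml/kg s.c. Mice were anesthetized hourly (pentobarbital 60 mg/kg i.p. or isoflurane) and imaged ventral side up for 1–5 min, to 5 h postdosing. Total flux (photons/s/cm2) over the infected region was averaged per group. Percent reduction is versus time-matched saline controls.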

Staphylococcus aureus [10] = assay: Reduction in bioluminescent methicillin-sensitive Staphylococcus aureus Xen29 in immunocompetent CD1 mouse with peritonitis at 50 mg/kg, sc after 3 hrs relative to control; set-up: scale not given: the % may be the effect or the level left; details: route subcutaneous; summary of the method: as §7
Staphylococcus aureus [11] = assay: Antibacterial activity against methicillin-susceptible Staphylococcus aureus Xen29 infected neutropenic CD1 mouse assessed as mortality at 50 mg/kg, sc after 7 days; details: 168 h, route subcutaneous; summary of the method: as §2
Staphylococcus aureus [12] = assay: Reduction in bioluminescent methicillin-resistant Staphylococcus aureus with peritonitis Xen1 in immunocompetent CD1 mouse at 50 mg/kg, sc after 3 hrs relative to control; set-up: scale not given: the % may be the effect or the level left; details: route subcutaneous; summary of the method: as §5
Staphylococcus aureus [13] = assay: Reduction in bioluminescent methicillin-sensitive Staphylococcus aureus Xen29 in immunocompetent CD1 mouse with peritonitis at 50 mg/kg, sc after 5 hrs relative to control; set-up: scale not given: the % may be the effect or the level left; details: route subcutaneous; summary of the method: as §5
Staphylococcus aureus [14] = assay: Reduction in bioluminescent methicillin-resistant Staphylococcus aureus Xen1 in neutropenic CD1 mouse with peritonitis at 50 mg/kg, sc after 2 hrs relative to control; set-up: scale not given: the % may be the effect or the level left; details: route subcutaneous; summary of the method: as §1
Staphylococcus aureus [15] = assay: Reduction in bioluminescent methicillin-sensitive Staphylococcus aureus Xen29 in immunocompetent CD1 mouse with peritonitis at 50 mg/kg, sc relative to control; set-up: scale not given: the % may be the effect or the level left; details: route subcutaneous; summary of the method: as §7
Staphylococcus aureus [16] = assay: Antibacterial activity against methicillin-susceptible Staphylococcus aureus Xen29 infected neutropenic CD1 mouse assessed as mouse survival at 50 mg/kg, sc after 24 hrs; details: route subcutaneous; summary of the method: as §2
Staphylococcus aureus [17] = assay: Antibacterial activity against methicillin-resistant Staphylococcus aureus Xen1 infected neutropenic CD1 mouse assessed as mortality at 50 mg/kg, sc after 7 days; details: 168 h, route subcutaneous; summary of the method: as §2
Staphylococcus aureus [18] = assay: Antibacterial activity against methicillin-resistant Staphylococcus aureus Xen1 infected nonneutropenic CD1 mouse assessed as mouse survival at 50 mg/kg, sc after 7 days; details: 168 h, route subcutaneous; summary of the method: as §6
Staphylococcus aureus [19] = assay: Reduction in bioluminescent methicillin-sensitive Staphylococcus aureus Xen29 in neutropenic CD1 mouse with peritonitis at 50 mg/kg, sc after 4 hrs relative to control; set-up: scale not given: the % may be the effect or the level left; details: route subcutaneous; summary of the method: as §3
Staphylococcus aureus [20] = assay: Antimicrobial activity against bioluminescent methicillin-resistant Staphylococcus aureus Xen1; summary of the method: as §4
Staphylococcus aureus [21] = assay: Reduction in bioluminescent methicillin-sensitive Staphylococcus aureus Xen29 in immunocompetent CD1 mouse with peritonitis at 100 mg/kg, po after 3 hrs relative to control; set-up: scale not given: the % may be the effect or the level left; summary of the method: as §7
Staphylococcus aureus [22] = assay: Antibacterial activity against methicillin-resistant Staphylococcus aureus Xen1 infected neutropenic CD1 mouse assessed as mortality at 100 mg/kg, po after 4 days; summary of the method: as §2
Staphylococcus aureus [23] = assay: Reduction in bioluminescent methicillin-sensitive Staphylococcus aureus Xen29 in neutropenic CD1 mouse with peritonitis at 100 mg/kg, po after 3 hrs relative to control; set-up: scale not given: the % may be the effect or the level left; summary of the method: as §3
Staphylococcus aureus [24] = assay: Reduction in bioluminescent methicillin-resistant Staphylococcus aureus Xen1 in neutropenic CD1 mouse with peritonitis at 100 mg/kg, po after 5 hrs relative to control; set-up: scale not given: the % may be the effect or the level left; summary of the method: as §1
Staphylococcus aureus [25] = assay: Antibacterial activity against methicillin-susceptible Staphylococcus aureus Xen29 infected neutropenic CD1 mouse assessed as mortality at 100 mg/kg, po within 24 hrs; details: Xen29, 24 h; summary of the method: as §2
Staphylococcus aureus [26] = assay: Reduction in bioluminescent methicillin-sensitive Staphylococcus aureus Xen29 in neutropenic CD1 mouse with peritonitis at 100 mg/kg, po after 5 hrs relative to control; set-up: scale not given: the % may be the effect or the level left; summary of the method: as §3
Staphylococcus aureus [27] = assay: Reduction in bioluminescent methicillin-sensitive Staphylococcus aureus Xen29 in immunocompetent CD1 mouse with peritonitis at 100 mg/kg, po after 4 hrs relative to control; set-up: scale not given: the % may be the effect or the level left; summary of the method: as §7
Staphylococcus aureus [28] = assay: Antibacterial activity against methicillin-resistant Staphylococcus aureus Xen1 infected neutropenic CD1 mouse assessed as mortality at 100 mg/kg, po within 24 hrs; details: Xen1, 24 h; summary of the method: as §2
Staphylococcus aureus [29] = assay: Reduction in bioluminescent methicillin-sensitive Staphylococcus aureus Xen29 in neutropenic CD1 mouse with peritonitis at 100 mg/kg, po after 4 hrs relative to control; set-up: scale not given: the % may be the effect or the level left; summary of the method: as §3
Staphylococcus aureus [30] = assay: Reduction in bioluminescent methicillin-sensitive Staphylococcus aureus Xen29 in immunocompetent CD1 mouse with peritonitis at 100 mg/kg, po after 5 hrs relative to control; set-up: scale not given: the % may be the effect or the level left; summary of the method: as §7
Staphylococcus aureus [31] = assay: Reduction in bioluminescent methicillin-resistant Staphylococcus aureus Xen1 in neutropenic CD1 mouse with peritonitis at 100 mg/kg, po after 3 hrs relative to control; set-up: scale not given: the % may be the effect or the level left; summary of the method: as §1
Staphylococcus aureus [32] = assay: Antibacterial activity against methicillin-susceptible Staphylococcus aureus Xen29 infected neutropenic CD1 mouse assessed as mortality at 100 mg/kg, po after 4 days; summary of the method: as §2
Staphylococcus aureus [33] = assay: Reduction in bioluminescent methicillin-resistant Staphylococcus aureus Xen1 in neutropenic CD1 mouse with peritonitis at 100 mg/kg, po after 2 hrs relative to control; set-up: scale not given: the % may be the effect or the level left; summary of the method: as §1

CCCCCCCCCC(=O)N[C@@H](Cc1c[nH]c2ccccc12)C(=O)N[C@H](CC(N)=O)C(=O)N[C@@H](CC(=O)O)C(=O)N[C@@H]1C(=O)NCC(=O)N[C@@H](CCCN)C(=O)N[C@@H](CC(=O)O)C(=O)N[C@H](C)C(=O)N[C@@H](CC(=O)O)C(=O)NCC(=O)N[C@H](CO)C(=O)N[C@@H]([C@H](C)CC(=O)O)C(=O)N[C@@H](CC(=O)c2ccccc2N)C(=O)O[C@@H]1C
Activity (Staphylococcus aureus [1]): 98%
survival at 50 mg/kg (Staphylococcus aureus [2]): 100%
Activity (Staphylococcus aureus [3]): > 99.7%
MIC (Staphylococcus aureus [4]): 1 µg/mL (≈ 0.617 µM)
Activity (Staphylococcus aureus [5]): 92%
Activity (Staphylococcus aureus [6]): 99.9%
Activity (Staphylococcus aureus [7]): 89%
survival at 50 mg/kg (Staphylococcus aureus [8]): 100%
Activity (Staphylococcus aureus [9]): 98%
Activity (Staphylococcus aureus [10]): 96%
survival at 50 mg/kg (Staphylococcus aureus [11]): 40%
Activity (Staphylococcus aureus [12]): 97%
Activity (Staphylococcus aureus [13]): 99%
Activity (Staphylococcus aureus [14]): 93%
Activity (Staphylococcus aureus [15]): 90%
survival at 50 mg/kg (Staphylococcus aureus [16]): 100%
survival at 50 mg/kg (Staphylococcus aureus [17]): 40%
survival at 50 mg/kg (Staphylococcus aureus [18]): 100%
Activity (Staphylococcus aureus [19]): 99.4%
MIC (Staphylococcus aureus [20]): 0.5 µg/mL (≈ 0.309 µM)

CC(=O)NC[C@H]1CN(c2ccc(N3CCOCC3)c(F)c2)C(=O)O1 [LINEZOLID]
Activity (Staphylococcus aureus [21]): 59%
Activity (Staphylococcus aureus [22]): 100%
MIC (Staphylococcus aureus [4]): 1 µg/mL (≈ 2.96 µM)
Activity (Staphylococcus aureus [23]): 68%
Activity (Staphylococcus aureus [24]): 99.2%
survival at 100 mg/kg (Staphylococcus aureus [25]): 100%
Activity (Staphylococcus aureus [26]): 96.6%
Activity (Staphylococcus aureus [27]): 85%
survival at 100 mg/kg (Staphylococcus aureus [28]): 100%
Activity (Staphylococcus aureus [29]): 89%
Activity (Staphylococcus aureus [30]): 90%
MIC (Staphylococcus aureus [20]): 0.5 µg/mL (≈ 1.48 µM)
Activity (Staphylococcus aureus [31]): 98%
Activity (Staphylococcus aureus [32]): 100%
Activity (Staphylococcus aureus [33]): 91%
